In the library only some 2.7% were active in any assay of this set; here they are far more common.
PREPL inh = inhibitors of human prolyl oligopeptidase-like enzyme PREPL; 320,000 compounds, 0.68% hits; Q4J6C6; recombinant PREPL, fluorescence polarization activity-based probe; inhibition, % at 5.96 µM
MC4R barr agon = human MC4R agonism via beta-arrestin. P32245. U2OS MC4R beta-arrestin complementation, luminescence; percent of melanotan II response, DMSO zero. activation, % at 8.9 µM. 360,000 compounds, 0.98% hits. AID 540308;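 active = activation above a per-plate cutoff, the mean activation of sample wells on that plate plus 3 SD, cut at about 8% in these data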
Lipid droplet = hepatic lipid droplet formation modulation; 240,000 compounds, 0.4% hits; inhibition, % at 6.5 µM; AML12 mouse hepatocytes, oleate lipid droplets, BODIPY imaging;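 active = lipid droplet intensity inhibited by at least 50%, with more than 500 cells counted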
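Material – AML12 mouse liver cells · Also added – oleate loading, 100 µM · Compound dosing – 6.5 µM single-point dosing · Times – overnight treatment with compound plus oleate · Measured by – fluorescence imaging, 20x objective, two fields per well · Read-out – percent inhibition of filter-corrected integrated lipid droplet intensity per well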
MC4R antagonist = human MC4R antagonism in cAMP assay; MC4R-expressing cells, MTII-stimulated cAMP, LANCE TR-FRET; AID 540295; P32245; inhibition, % at 6.5 µM; 360,000 compounds, 0.48% hits;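 active = inhibition above its plate's cutoff, the mean of tested wells on that plate plus 3 SD, cut at about 29% in these data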
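Material: U2OS-MC4R stable cell line | Reagent: Melanotan II challenge after compound preincubation | Doses: One concentration, 6.5 µM nominal | Incubation: 30-min compound preincubation, 1-h Melanotan II challenge, 1-h detection, room temperature | Signal: TR-FRET cAMP assay | Replicates: One well per compound, no replicates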
m5-HT2A agonist = agonists of mouse serotonin 5-HT2A receptor (HTR2A) | CHO-K1 mHTR2A beta-arrestin complementation, luminescence; percent of 30 µM serotonin response | P35363 | 360,000 compounds, 0.66% hits | activation, % at 7.6 µM | AID 624169;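 active = activation above a run cutoff, the mean activation of all tested compounds plus 3 SD, cut at about 14% in these data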
Target sequence (P35363 whole entry, looked up): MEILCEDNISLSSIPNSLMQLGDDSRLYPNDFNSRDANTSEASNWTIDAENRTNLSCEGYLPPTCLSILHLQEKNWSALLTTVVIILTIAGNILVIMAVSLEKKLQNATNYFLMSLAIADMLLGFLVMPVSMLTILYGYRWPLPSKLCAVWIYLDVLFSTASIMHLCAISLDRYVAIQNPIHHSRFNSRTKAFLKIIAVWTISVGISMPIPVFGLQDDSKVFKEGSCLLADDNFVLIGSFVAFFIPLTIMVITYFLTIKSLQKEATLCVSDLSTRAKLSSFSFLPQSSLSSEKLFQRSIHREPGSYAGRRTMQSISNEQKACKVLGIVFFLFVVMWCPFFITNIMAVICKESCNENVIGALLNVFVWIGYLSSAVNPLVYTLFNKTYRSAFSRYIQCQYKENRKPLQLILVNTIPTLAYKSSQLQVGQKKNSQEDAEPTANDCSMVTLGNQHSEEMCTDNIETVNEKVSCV
NTR1 ag = activates human neurotensin receptor 1. P30989. AID 493036. 330,000 compounds, 0.17% hits. activation, % at 20 µM. NTR1-U2OS beta-arrestin-GFP spot imaging, agonist mode;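 active = activation at or above 40% of the spot to cytoplasm intensity ratio, with at least 20 cells analyzed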
PREPL inh cf = human PREPL inhibition, confirmation; inhibition, % at 5.96 µM; recombinant PREPL, fluorescence polarization activity probe; shares compounds with PREPL inh; 2,000 compounds, 67% hits
Hits are given with their value; - = inactive; . = no result shown. Cut-off read from the data, not from the text of the source, unless noted: active = inhibition above about 43%; inactive = the rest.

SMILES | PREPL inh | MC4R barr agon | Lipid droplet | MC4R antagonist | m5-HT2A agonist | NTR1 ag | PREPL inh cf
Nc1ccccc1C(=O)NCC1(c2ccccc2)CCCC1 | - | - | - | - | - | - | .
C=CCC[C@@H](Cc1ccc(F)cc1)C(=O)OC[C@@H]1CCCN1C(=O)[C@H](CC=C)CC(=O)N[C@H](CO)Cc1ccccc1 | 44 | - | . | - | - | - | -
COc1cc(NC(=O)c2ccc(COc3ccccc3Br)o2)cc(OC)c1OC | 44.2 | - | - | - | - | - | -
Nc1cc(N)cc(-c2nc3ccccc3o2)c1 | 55.4 | - | . | - | - | - | -
CCOC(=O)C1=C(C)N(C[C@@H]2CC[C@@H](Cc3ccc(-c4ccccc4)cc3)O2)C(=O)NC1c1cccc([N+](=O)[O-])c1 (some centres not stated) | . | - | . | - | - | - | .
O=C(NCc1ccccn1)c1nnc(Cc2ccc(Cl)cc2)o1 | - | - | - | - | - | - | .
NC(=S)N/N=C/c1ccc2ccccc2c1 | - | - | - | - | - | - | .
Cn1nc(-c2ccc(Cl)cc2)nc2c(=O)n(C)c(=O)nc1-2 | 44 | . | . | . | . | - | 60
COc1cc2c(C#N)c(N3CCN(C)CC3)nc(N)c2c(N)n1 | 45 | - | - | - | - | - | -
O=S(=O)(Nc1ccccc1OC(F)F)c1ccc(S(=O)(=O)N2CCCC2)cc1 | - | - | . | - | - | - | .
COc1ccc(C2CC(c3ccccc3C)n3nc(N)nc3N2)cc1 (configuration not stated) | 51.4 | - | - | - | - | - | 48.2
COc1cccc(N2CCN(Cc3cccnc3)CC2)c1 | - | - | . | - | - | - | .
CCC[C@@H](CN1CCC[C@H]1CN1C(N)=NC[C@@H]1Cc1ccccc1)N1C[C@@H]([C@H](C)CC)N(CCc2ccc(Cl)c(Cl)c2)C1=N | 43 | - | . | - | - | - | -
COc1ccccc1NS(=O)(=O)c1ccc(C(=O)Nc2ncccc2O)cc1 | - | - | . | - | - | - | .
c1ccc(-c2nc(NCc3ccco3)c3ccccc3n2)nc1 | 47 | - | . | - | - | - | 47
O=C(C1=C[C@H](c2ccccc2)C[C@H](OCc2ccc(CO)cc2)O1)N1CCCCCCC1 | . | . | - | . | . | . | .
COc1cc(/C=N\NC(=O)c2ccc(-c3ccccc3)cc2)cc(Br)c1O | 43 | - | - | - | - | - | -
CCC[C@@H](CN1CCC[C@H]1CN1C(N)=NC[C@H]1CC(C)C)N1C[C@@H]([C@H](C)CC)N(CCc2ccc(Cl)c(Cl)c2)C1=N | 52 | - | . | - | - | - | -
OC(CNC1CCCC1)COCCOc1ccc(Br)cc1 (configuration not stated) | 46 | - | - | - | - | - | -
Cc1cccc(C(=O)NC(=S)NC(C)c2ccccc2)c1 (configuration not stated) | - | - | . | - | - | - | .
O=C(CSc1nc2ccsc2c(=O)n1Cc1ccccc1)NCc1ccco1 | - | - | - | - | - | - | .
CCOc1cc(CNc2ccc(O)cc2)ccc1OCc1ccc(Cl)cc1Cl | 57 | - | - | - | - | - | 51
CNc1nc(SC)n(C)c(=O)c1N=O | - | . | - | . | . | - | .
O=C(C1=C[C@@H](c2ccc(C(F)(F)F)cc2)C[C@@H](OCCCCO)O1)N1CCN(Cc2ccccc2)CC1 | 66 | - | - | - | - | - | 56
Cc1cc(N2CCOCC2)nc2ccc(NC(=O)CCC(=O)N3CCN(c4ccccc4F)CC3)cc12 | - | - | - | - | - | - | .
SMILES | PREPL inh | MC4R barr agon | Lipid droplet | MC4R antagonist | m5-HT2A agonist | NTR1 ag | PREPL inh cf
Cc1c(OCC(=O)NCC(O)c2ccccc2)ccc2c3c(c(=O)oc12)CCCC3 (configuration not stated) | - | - | - | - | - | - | .
O=C(NCCc1c[nH]c2ccccc12)C(=O)NCC(c1cccnc1)N1CCN(c2ccccc2)CC1 (configuration not stated) | 52 | - | - | - | - | - | 46
CCN1CCN(c2cc(C)c3cc(NC(=O)c4ccc5c(c4)OCO5)ccc3n2)CC1 | 44.0 | - | - | - | - | - | -
CCOc1ccc(C2=Nn3c(nnc3-c3ccccc3OC)SC2)cc1 | - | - | . | - | - | . | .
Cc1nn(C)c(=O)n1N(C)c1ncc(C(F)(F)F)cc1Cl | - | - | - | - | - | - | .
O=C(C1=C[C@@H](c2ccc(Br)cc2)C[C@@H](OCc2ccc(CO)cc2)O1)N1CCN(Cc2ccccc2)CC1 | 66 | - | - | - | - | - | 53
O=C(COC(=O)/C=C/c1ccc(Cl)cc1)Nc1cccc(S(=O)(=O)NC2=NCCCCC2)c1 | 44.2 | - | . | - | - | - | -
O=C(NCc1ccncc1)C12CC3CC(CC(Cl)(C3)C1)C2 | - | - | - | - | - | - | .
CC(=O)n1cc([C@@H]2C=C(C(=O)N3CCN(C)CC3)O[C@H](OCc3ccc(CO)cc3)C2)c2ccccc21 | 46 | - | . | - | - | - | 52
O=C(CSc1nncn1-c1cccnc1)N(c1ccccc1)c1ccccc1 | - | - | - | - | - | - | .
C[C@@H]1NC(=O)[C@H](CCCN=C(N)N)NC(=O)c2cc([N+](=O)[O-])cc(I)c2NCCC[C@@H](C(N)=O)NC1=O | 43 | - | - | - | - | - | -
CCNc1c2c3c(cccc3n(C)c1=O)C(=O)c1ccccc1-2 | 69 | . | . | . | . | - | 54
Cc1cc(N/N=C/c2ccc(O)cc2)c2cccc(C)c2n1 | 59.2 | - | - | - | - | - | 55.8
CC(C)(C)n1cnc2cc(NCc3ccc(Br)cc3)ccc21 | 53.6 | - | - | - | - | - | 63.0
Cc1cc2c(cc1S(=O)(=O)N1CCN(c3cccc(C(F)(F)F)c3)CC1)OCC(=O)N2 | - | - | - | - | - | - | .
CCN1C(N(C)CCc2c[nH]c3ccccc23)=N[C@@H](c2cccc(C(F)(F)F)c2)C(C(=O)OC)=C1C | 55.8 | - | . | - | - | - | -
CCOC(=O)N1CCN(c2nc3ccc(C(=O)c4ccccc4)cc3n3cnnc23)CC1 | 61 | - | - | - | - | - | -
Cc1cc(C(=O)COc2cccc3cccnc23)c(C)n1C | 64.7 | - | - | - | - | - | -
CC(=O)NCCc1c(C)n(Cc2ccccc2)c2ccccc12 | - | - | - | - | - | - | .
COc1ccc(/C=C2/C(=O)ON=C2c2ccccc2)cc1OC | - | - | . | - | - | - | .
